Experimental findings from ChEMBL document CHEMBL1139941, “Development of 6-benzyl substituted 4-aminocarbonyl-1,4-diazepane-2,5-diones as orally active human chymase inhibitors” (Bioorg Med Chem Lett, 2007) are described below.

For orientation: half-life means the time needed for the level to fall by half in the phase considered. A low value points to fast loss. For orientation: inhibition in vivo means how much of the control response was suppressed. The pIC50 is −log10 of the IC50, conventionally taken in molar units.

Data set [1] is described as follows: Stability in aqueous solution in pH 7 at 10 uM. The format is physicochemical. The essentials: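 Compound at 10 µM incubated at 37 °C in 0.1 M phosphate buffer, pH 7.0, sampled at 0, 4 and 8 h; fraction remaining quantified by HPLC and reported as half-life.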
Data set [2] relates to Mus musculus. In words: Inhibition of DNFB-induced ear edema in mouse chronic dermatitis model at 10 mg/kg, ip after 24 hrs relative to control. It is filed as functional. The note with it: route intraperitoneal. The essentials:
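Chronic dermatitis in mice induced by repeated DNFB painting; intraperitoneal dosing at 10 mg/kg once daily over the experimental period. Ear thickness measured 24 h after sixth DNFB application, expressed as inhibition ratio against vehicle group; Student's t test.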

The target of data set [3] is T1, Chymase (Homo sapiens, UniProt P23946).
T1 sequence (P23946 whole entry): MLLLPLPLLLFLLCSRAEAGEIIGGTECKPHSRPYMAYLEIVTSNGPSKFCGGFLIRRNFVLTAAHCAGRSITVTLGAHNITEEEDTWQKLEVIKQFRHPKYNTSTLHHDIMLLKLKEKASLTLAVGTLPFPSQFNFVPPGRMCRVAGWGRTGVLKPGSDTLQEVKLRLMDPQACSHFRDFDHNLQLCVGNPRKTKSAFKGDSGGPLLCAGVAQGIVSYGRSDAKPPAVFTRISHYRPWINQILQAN
In words: Inhibition of human recombinant chymase.

The nature of data set [4]: Inhibition of bovine alpha chymotrypsin. Also on record: species or system Bos taurus.
Data set [5] concerns the target T2, Cathepsin G (Homo sapiens, UniProt P08311).
T2 sequence (P08311 whole entry): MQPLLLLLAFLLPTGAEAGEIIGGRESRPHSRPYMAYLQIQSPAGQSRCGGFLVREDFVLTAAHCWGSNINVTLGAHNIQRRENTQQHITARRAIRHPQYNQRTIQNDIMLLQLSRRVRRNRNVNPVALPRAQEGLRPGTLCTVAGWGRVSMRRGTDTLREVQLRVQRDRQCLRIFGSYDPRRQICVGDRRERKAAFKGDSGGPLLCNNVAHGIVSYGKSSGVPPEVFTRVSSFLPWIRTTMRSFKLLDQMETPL
In words: Inhibition of human cathepsin G.

The nature of data set [6]: Inhibition of bovine trypsin. Also on record: species or system Bos taurus.
Data set [7] is described as follows: Inhibition of human elastase.
The test system of data set [8] is Mus musculus. In words: Inhibition of DNFB-induced ear edema in mouse chronic dermatitis model at 10 mg/kg, po after 24 hrs relative to control. The format is functional. Summed up: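 Mouse chronic dermatitis model: DNFB painted repeatedly; compound dosed orally at 10 mg/kg once daily throughout the experimental period. Ear thickness read 24 h after the sixth DNFB painting; inhibition ratio calculated versus vehicle, significance by Student's t test.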

pIC50: −log10 of the molar value.

`COc1ccc(Cl)cc1CC1CNC(=O)CN(C(=O)NC(c2ccccc2)C(C)C)C1=O` (centres undefined): the half-life at 10 µM in data set [1] is 8 h.

The molecule `C[C@]12C=CC(=O)C=C1CC[C@@H]1[C@@H]2[C@@H](O)C[C@@]2(C)[C@H]1CC[C@]2(O)C(=O)CO` [PREDNISOLONE] returned an inhibition in vivo at 10 mg/kg in data set [2] of 54.6%.

In turn, `COc1ccc(Cl)cc1CC1CNC(=O)CN(C(=O)NCc2ccccc2)C1=O` (racemic) had a half-life at 10 µM in data set [1] of 6.8 h.

Consider `COc1ccc(Cl)cc1CC1CNC(=O)CN(C(=O)NC(C)c2ccccc2)C1=O` (centres undefined), for which the half-life at 10 µM in data set [1] was 6.2 h.

As to `COc1ccc(Cl)cc1CC1CNC(=O)CN(C(=O)N(C)Cc2ccccc2)C1=O` (racemic), the pIC50 in data set [3] is less than 4.00. Further, in data set [1], the half-life at 10 µM was greater than 48 h.

In turn, `CCC(NC(=O)N1CC(=O)NCC(Cc2cc(Cl)ccc2OC)C1=O)c1ccccc1` (centres undefined) had a half-life at 10 µM in data set [1] of 6.3 h.

With `CC[C@@H](NC(=O)N1CC(=O)NC[C@@H](Cc2cc(Cl)ccc2OC)C1=O)c1ccc(C(=O)O)c(N)c1`, the half-life at 10 µM in data set [1] was 6.7 h. The pIC50 in data set [4] is less than 4.00; in data set [5] it was 4.80; in data set [6], less than 4.00; in data set [7], less than 4.00. Moreover, the inhibition in vivo at 10 mg/kg in data set [8] is 29.7%.

For `CCCC(NC(=O)N1CC(=O)NCC(Cc2cc(Cl)ccc2OC)C1=O)c1ccccc1` (centres undefined), the half-life at 10 µM in data set [1] is 7.6 h.

`COc1ccc(Cl)cc1CC1CNC(=O)CN(C(=O)NCCc2ccccc2)C1=O` (racemic) had a half-life at 10 µM in data set [1] of 12.9 h.

In data set [1], `CC[C@@H](NC(=O)N1CC(=O)NC[C@H](Cc2cc(Cl)ccc2OC)C1=O)c1ccc(C(=O)O)c(N)c1` showed a half-life at 10 µM of 6.1 h. Moreover, the pIC50 in data set [4] was 4.64; in data set [5], 4.55; in data set [6] it was less than 4.00; in data set [7], less than 4.00. Further, in data set [8], the inhibition in vivo at 10 mg/kg is 35.8%.

The molecule `CC[C@@H](NC(=O)N1CC(=O)NC[C@@H](Cc2cc(Cl)ccc2OC)C1=O)c1cccc(C(=O)O)c1` showed a half-life at 10 µM in data set [1] of 7.4 h. Moreover, the negative logarithm of the IC50 (pIC50) in data set [4] is 4.25; in data set [5], 5.10; in data set [6] it was less than 4.00; in data set [7], less than 4.00. In data set [8], at 10 mg/kg the inhibition in vivo was 22.9%.

As for `COc1ccc(Cl)cc1CC1CNC(=O)CN(C(=O)NC(c2ccccc2)c2ccccc2)C1=O` (racemic), the pIC50 in data set [3] was less than 4.00. Further, the half-life at 10 µM in data set [1] was 16.5 h.
